Assay: Toxicity liver stage against HepG2, at 10uM
Format: cell-based
Set-up: test concentration 10 uM, cell line HepG2-A16-CD81EGFP
Details: human, HepG2-A16-CD81EGFP cells; read-out: INHIBITION
How it was run: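 Uninfected HepG2-A16-CD81EGFP cells, 3 × 10^3 per well, 1536-well, plated on prespotted compound at 10 μM final, parasite-free screening media added to match infected plates; puromycin 10 μM positive, DMSO 0.5% negative; run in parallel with 48 h PbLuc assay at 37 °C, 5% CO2; viability by CellTiter-Glo luminescence, normalized to controls.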

SMILES: CC[C@H]1CN2CC[C@H]1C[C@@H]2CNC(=O)Nc1ccccc1
- cytotoxicity at 10 µM: -0.989%

SMILES: CCOC(=O)[C@@H]1[C@@H](c2ccccc2)CN2CCN(C(=O)N(C)C)C[C@H]12
- cytotoxicity at 10 µM: 14.8%

SMILES: CC(O)CN1CC(C)(C)CN(C(=O)CCc2ccccc2)CC1=O (stereo not given)
- cytotoxicity at 10 µM: -0.321%

SMILES: CC(C)COC(=O)N1CC(=O)N(Cc2ccc(Cl)cc2)CC(O)C1 (stereo not given)
- cytotoxicity at 10 µM: -0.947%

SMILES: COc1ccc2nnc(CCCC(=O)NCCc3ccncc3)n2n1
- cytotoxicity at 10 µM: -10%

SMILES: CCOC(=O)c1sc(NC(=O)CN2C(=O)CCC2=O)c(C#N)c1C
- cytotoxicity at 10 µM: -6.93%

SMILES: O=S(=O)(NCC1(O)CCCC1)c1ccccc1Br
- cytotoxicity at 10 µM: -3.87%

SMILES: N#Cc1ccc(C(=O)N2CCC(Oc3ccc(C#N)cn3)CC2)cc1
- cytotoxicity at 10 µM: 7.92%

SMILES: CC(=O)N1CCC2(CC1)CN(C(=O)c1ccc3c(c1)OCO3)C2
- cytotoxicity at 10 µM: 6.71%

SMILES: CN(C)C(=O)CN1CCC2(CCN(S(=O)(=O)C3CC3)CC2)C1=O
- cytotoxicity at 10 µM: 6.32%

SMILES: Cc1noc(C2CCC3(CCN(C(=O)C4CCOCC4)CC3)O2)n1 (stereo not given)
- cytotoxicity at 10 µM: 7.16%

SMILES: O=C(CCn1ccc2ccc(F)cc21)/N=c1\[nH]nc(C2CCCO2)s1 (stereo not given)
- cytotoxicity at 10 µM: -0.0308%

SMILES: Cc1c(C)n(-c2ccccn2)c2nc3c(c(N)c12)CCCCC3
- cytotoxicity at 10 µM: 6.1%

SMILES: Cc1c(Br)cnn1CCC(=O)N(C)Cc1c(Cl)cnn1C
- cytotoxicity at 10 µM: -13.7%

SMILES: COCCOc1ccc(S(=O)(=O)Nc2cccnc2O)cc1C
- cytotoxicity at 10 µM: 4.68%

SMILES: Cc1cnn(C2CCCN(C(=O)c3cc(-c4ccccc4C)n[nH]3)C2)c1 (stereo not given)
- cytotoxicity at 10 µM: -9.66%

SMILES: O=C(NCc1ccc(N2CCSCC2)cc1)NCc1cc[nH]n1
- cytotoxicity at 10 µM: -0.645%

SMILES: CCSc1cc(C(=O)N(Cc2cnn(C)c2)C(C)C)ccn1
- cytotoxicity at 10 µM: 4.64%

SMILES: O=C(NC1CCCN(Cc2c(F)cccc2F)C1)c1cc[nH]n1 (stereo not given)
- cytotoxicity at 10 µM: 5.72%

SMILES: CN(CC(=O)NS(=O)(=O)c1cccs1)Cc1ccccc1
- cytotoxicity at 10 µM: -9.71%

SMILES: CC(C)Cc1noc(CN(C)C2CCS(=O)(=O)C2)n1 (stereo not given)
- cytotoxicity at 10 µM: 5.7%

SMILES: CN(C)c1cc2c(nn1)CCN(C(=O)c1cc3c(s1)CCOC3)C2
- cytotoxicity at 10 µM: 2.35%

SMILES: O=C(c1cnc(NCC2CCCO2)c(Cl)c1)N1CCCCC1 (stereo not given)
- cytotoxicity at 10 µM: 0.139%

SMILES: CCNc1c(C#N)c(=O)n(C)c(=O)n1C
- cytotoxicity at 10 µM: 0.504%

SMILES: CC1CN(c2ncnc3ccccc23)CCO1 (stereo not given)
- cytotoxicity at 10 µM: 23.6%

SMILES: CC(C)(C)OC(=O)Cn1nc(C2CC2)cc(C(F)(F)F)c1=O
- cytotoxicity at 10 µM: -8.96%

SMILES: CCOc1ccccc1NC(=O)CN(C)Cc1ccccc1Cl
- cytotoxicity at 10 µM: -6.93%

SMILES: Cc1ccc(C)c(NC(=O)c2cc(S(=O)(=O)N3CCSCC3)c[nH]2)c1
- cytotoxicity at 10 µM: -0.185%

SMILES: CCSc1ccc(C(=O)NCCc2nnc(-c3ccco3)[nH]2)cn1
- cytotoxicity at 10 µM: 10.7%

SMILES: COCCCN(CCOC)C(=O)Nc1ccccc1-n1cccn1
- cytotoxicity at 10 µM: 1.51%

SMILES: COC1CCCN(C(=O)NCC(C)(C)SC)C1 (stereo not given)
- cytotoxicity at 10 µM: 10.5%

SMILES: CCn1cc(CN(C)S(=O)(=O)N2CCCC2c2ccco2)cn1 (stereo not given)
- cytotoxicity at 10 µM: 9.14%

SMILES: Cc1cccc(N2N=C(C(=O)NC(C)Cc3ccco3)CCC2=O)c1 (stereo not given)
- cytotoxicity at 10 µM: -9.6%

SMILES: CC(C)c1nc(CNC(C(=O)N2CCOCC2)C(C)C)no1 (stereo not given)
- cytotoxicity at 10 µM: 6.43%

SMILES: NC(=O)[C@@H]1Cc2ccccc2CN1S(=O)(=O)N1CCCCCC1
- cytotoxicity at 10 µM: 15.6%

SMILES: CC(NC(=O)Cc1ccccc1F)(C(N)=O)c1cccc(Cl)c1 (stereo not given)
- cytotoxicity at 10 µM: 17.6%

SMILES: Cc1cc(NC(=O)NCC2(O)CCCC2)ccn1
- cytotoxicity at 10 µM: -6.36%

SMILES: Cc1nnnn1-c1cc(NCc2cc(C#N)ccc2F)ccc1F
- cytotoxicity at 10 µM: 0.685%

SMILES: Cc1ccc(S(=O)(=O)N2CCN(Cc3ccncc3)CC2)c(Cl)c1
- cytotoxicity at 10 µM: -0.147%

SMILES: COc1cccc(C(=O)N2CCN(CC(O)c3ccccc3)CC2)c1 (stereo not given)
- cytotoxicity at 10 µM: -46.7%

SMILES: Cc1cc(C)n(C2CCCN(C(=O)Cn3ccc(=O)n(C)c3=O)C2)n1 (stereo not given)
- cytotoxicity at 10 µM: 0.437%

SMILES: COc1ccccc1CC(=O)NC(CC(=O)O)c1ccc(F)cc1 (stereo not given)
- cytotoxicity at 10 µM: -4.24%

SMILES: CCN1C[C@@H]2CN(C(=O)c3cccn3C)C[C@@H]2C1=O
- cytotoxicity at 10 µM: -96.1%

SMILES: Cn1cc(C[C@H]2[C@H](N3CCOCC3)CCN2C(=O)c2ccoc2)cn1
- cytotoxicity at 10 µM: -81.5%

SMILES: COCC(=O)N1CCCN(Cc2cc(O)c3ccccc3n2)CC1
- cytotoxicity at 10 µM: 4.02%

SMILES: Cc1nn(C)c2nc(N3CCNC(=O)C3Cc3ccccc3)sc12 (stereo not given)
- cytotoxicity at 10 µM: -2.32%

SMILES: CCn1c(C2CCNCC2)nn(CCn2cncn2)c1=O
- cytotoxicity at 10 µM: -6.26%

SMILES: CCC(=O)N1CCN(S(=O)(=O)c2cccc(F)c2)[C@H]2CS(=O)(=O)C[C@H]21
- cytotoxicity at 10 µM: -52%

SMILES: Cc1ccc(OC[C@@H]2CNC[C@H](C(=O)NCC3CCCO3)C2)cn1 (stereo not given in full)
- cytotoxicity at 10 µM: -8.14%

SMILES: COCCN(C)C[C@@H]1CN(c2nc(C)cc(C)n2)C[C@@H]1CO
- cytotoxicity at 10 µM: -10.3%

SMILES: Cc1nc(O)cc(CN2CCC=C(CN(C)C(=O)c3ccco3)C2)n1
- cytotoxicity at 10 µM: 8.82%

SMILES: CN(Cc1nncn1C)C(=O)c1cc(COc2ccccc2F)[nH]n1
- cytotoxicity at 10 µM: 2.14%

SMILES: Cc1cc(NC(C)c2nncn2C2CCCC2)n2nc(C)c(C)c2n1 (stereo not given)
- cytotoxicity at 10 µM: 13.7%

SMILES: Cc1nc(C(=O)N2CCCCC2c2ccc(CN(C)C)cc2)c(C)o1 (stereo not given)
- cytotoxicity at 10 µM: -2.32%

SMILES: CC(C)(C)CCN1CCC(c2nnc(Cn3cccn3)n2C2CC2)CC1
- cytotoxicity at 10 µM: 8.19%

SMILES: CN(Cc1noc2c1CCCC2)C(=O)C1Cc2ccccc2CN1C (stereo not given)
- cytotoxicity at 10 µM: 4.74%

SMILES: O=C1NCCN(C(=O)CN2CCOC2=O)C1c1cccc(F)c1 (stereo not given)
- cytotoxicity at 10 µM: 8.91%

SMILES: CCc1oc(C(=O)NCCc2cc(O)nc(C)n2)cc1CN1CCCC1
- cytotoxicity at 10 µM: 13.1%

SMILES: O=C(CC1=CSC2=NCCCN12)N1CCCCC1c1cccc(F)c1 (stereo not given)
- cytotoxicity at 10 µM: -160%

SMILES: CC1(C)CN(Cc2c[nH]c(CC3CCCC3)n2)CC[C@]1(C)O
- cytotoxicity at 10 µM: 2.74%

SMILES: O=c1[nH]c(-c2ccncc2)nc2c1CCN(S(=O)(=O)N1CCCC1)C2
- cytotoxicity at 10 µM: 6.04%

SMILES: CCc1nc(CCn2ccc3nc(OC)c(C#N)cc3c2=O)no1
- cytotoxicity at 10 µM: 3.57%

SMILES: Cc1nc(N)nc(C)c1Cc1nc(C2CC2)n[nH]1
- cytotoxicity at 10 µM: -9.44%

SMILES: CCC(NC(=O)c1nn(C)cc1C(=O)O)c1ccc(C)cc1C (stereo not given)
- cytotoxicity at 10 µM: -8.66%

SMILES: CCCn1cc2c(C(F)F)cc(SCC(=O)O)nc2n1
- cytotoxicity at 10 µM: -10.9%

SMILES: COc1ccc(-c2nonc2N)cc1
- cytotoxicity at 10 µM: -7.97%

SMILES: Cc1csc(N2CCN(CC(=O)N3CCCC3)CC2C)n1 (stereo not given)
- cytotoxicity at 10 µM: -0.456%

SMILES: COc1ccc(NC(=O)N2CCCCCC2c2ccncc2)cn1 (stereo not given)
- cytotoxicity at 10 µM: 5.55%

SMILES: COC(=O)N1CCCN(C(=O)NCc2ccc(Cl)s2)CC1
- cytotoxicity at 10 µM: 1.76%

SMILES: CCn1c(C)nnc1CN(C)C1CCN(CCn2cccn2)C1 (stereo not given)
- cytotoxicity at 10 µM: 1.49%

SMILES: CC(C)CN1C(=O)C2(CCN(Cc3ccsc3)C2)c2ccccc21 (stereo not given)
- cytotoxicity at 10 µM: 15.7%

SMILES: CC(C)Nc1ncnc2c1CCN(C(=O)c1ccccc1F)CC2
- cytotoxicity at 10 µM: -86.7%

SMILES: CN(C)Cc1cc(=O)n2c(n1)CN(C(=O)c1ccc[nH]1)CCC2
- cytotoxicity at 10 µM: -123%

SMILES: CO[C@@H]1CCN(Cc2nccn2C)[C@H]1Cc1cccnc1
- cytotoxicity at 10 µM: -71.5%

SMILES: Cn1cc(CN2CCCC3(COCCN(c4cccnc4)C3)C2)cn1 (stereo not given)
- cytotoxicity at 10 µM: -75.6%

SMILES: O=C(NCC1CC1)[C@@H]1CC[C@@H]2[C@@H](CCN2Cc2ccc(F)c(F)c2)O1
- cytotoxicity at 10 µM: 8.33%

SMILES: CCN1C[C@H]2[C@@H](C1)N(S(=O)(=O)c1ccccc1F)CC[C@H]2OC
- cytotoxicity at 10 µM: -74.1%

SMILES: Cn1ccc(C(=O)N2C[C@@H]3CCN(c4cccnc4)C[C@@H]3C2)n1
- cytotoxicity at 10 µM: -106%

SMILES: Cc1ccc(N2CCN(C(=O)CN3C[C@H]4CC[C@@H]3C4)CC2=O)cc1
- cytotoxicity at 10 µM: -1.41%

SMILES: Cc1ccc(OCc2occc2C(=O)N2C[C@@H]3C(CN(C)C)[C@@H]3C2)cc1 (stereo not given in full)
- cytotoxicity at 10 µM: -1%

Source: ChEMBL document CHEMBL4513216, “Probing the Open Global Health Chemical Diversity Library for Multistage-Active Starting Points for Next-Generation Antimalarials” (ACS Infect Dis, 2020)
